# Test results from ChEMBL document CHEMBL1123724, “A novel synthesis of colchicide and analogues from thiocolchicine and congeners: reevaluation of colchicide as a potential antitumor agent” (1987).
# Tests used:
# [1] = target: Tubulin beta chain (Bos taurus) (UniProt Q6B856); conditions: at 25 µM
# Mus musculus [2] = assay: In vivo antitumor activity against P388 mouse leukemia expressed as T/C (median survival time of treated animals / median survival time of untreated controls x 100) at a dose of 0.5 mg/kg; assay type: functional
# Procedure, shortened: (§1)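 P388 leukemia implanted ip in mice, with ip dosing on a QD1 × 9 schedule. Read-out is T/C = median survival of treated animals / median survival of untreated controls × 100. Activity requires duplicate tests giving T/C ≥120%.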
# Mus musculus [3] = assay: In vivo antitumor activity against P388 mouse leukemia and minimum affective dose (MED) which produced a T/C greater than the threshold value of 125 was reported.; assay type: functional; conditions: read-out: MED
# Procedure, shortened: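 P388 leukemia cells implanted intraperitoneally in mice. Drug given ip once daily for 9 days (QD1 × 9). T/C = median survival time of treated animals / median survival time of untreated controls × 100. Minimum effective dose is the lowest dose (mg/kg) giving T/C above the threshold of 125. Reported dose levels are those with the highest T/C.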
# Mus musculus [4] = assay: In vivo antitumor activity against P388 mouse leukemia expressed as T/C (median survival time of treated animals / median survival time of untreated controls x 100) at a dose of 0.18 mg/kg; assay type: functional
# Procedure, shortened: as §1
# Mus musculus [5] = assay: In vivo antitumor activity against P388 mouse leukemia expressed as T/C (median survival time of treated animals / median survival time of untreated controls x 100) at a dose of 12.5 mg/kg; assay type: functional
# Procedure, shortened: as §1
# Mus musculus [6] = assay: In vivo antitumor activity against P388 mouse leukemia expressed as T/C (median survival time of treated animals / median survival time of untreated controls x 100) at a dose of 0.94 mg/kg; assay type: functional
# Procedure, shortened: as §1
# Mus musculus [7] = assay: In vivo antitumor activity against P388 mouse leukemia expressed as T/C (median survival time of treated animals / median survival time of untreated controls x 100) at a dose of 0.32 mg/kg; assay type: functional
# Procedure, shortened: as §1
# Mus musculus [8] = assay: In vivo antitumor activity against P388 mouse leukemia expressed as T/C (median survival time of treated animals / median survival time of untreated controls x 100) at a dose of 3.12 mg/kg; assay type: functional
# Procedure, shortened: as §1
# Tubulin beta chain (Bos taurus), sequence (Q6B856 whole entry): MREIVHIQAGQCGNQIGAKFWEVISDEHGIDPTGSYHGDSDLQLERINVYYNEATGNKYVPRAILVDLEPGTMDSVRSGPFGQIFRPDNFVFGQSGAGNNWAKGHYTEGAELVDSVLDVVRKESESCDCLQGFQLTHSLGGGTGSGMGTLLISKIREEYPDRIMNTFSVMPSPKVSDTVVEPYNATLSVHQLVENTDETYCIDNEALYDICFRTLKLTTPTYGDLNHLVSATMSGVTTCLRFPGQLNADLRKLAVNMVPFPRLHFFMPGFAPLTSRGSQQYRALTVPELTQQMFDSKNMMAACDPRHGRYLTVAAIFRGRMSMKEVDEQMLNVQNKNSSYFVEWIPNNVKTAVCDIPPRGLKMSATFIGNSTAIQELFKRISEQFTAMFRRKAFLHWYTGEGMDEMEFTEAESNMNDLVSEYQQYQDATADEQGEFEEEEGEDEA
SMILES,Tubulin binding [1],minimal effective dose (Mus musculus [3]),also measured
COc1cc2c(c(OC(C)=O)c1OC)-c1cccc(=O)cc1[C@@H](NC(C)=O)CC2,0%,–,–
COc1cc2c(c(OC)c1OC)-c1ccc(OC)c(=O)cc1[C@@H](NC(C)=O)CC2 [COLCHICINE],–,0.06 mg/kg,T/C (Mus musculus [2]): 245
COc1c2c(cc3c1-c1cccc(=O)cc1[C@@H](NC(C)=O)CC3)OCO2,0%,–,–
COc1cc2c(c(OC)c1OC)-c1ccc(SC)c(=O)cc1[C@@H](NC(C)=O)CC2 [THIOCOLCHICINE],–,0.05 mg/kg,T/C (Mus musculus [4]): 193
COc1cc2c(c(OC)c1OC)-c1ccc(SCc3ccccc3)c(=O)cc1[C@@H](NC(C)=O)CC2,–,3.12 mg/kg,T/C (Mus musculus [5]): 214
COc1cc2c(c(O)c1OC)-c1cccc(=O)cc1[C@@H](NC(C)=O)CC2,0%,–,–
COc1c2c(cc3c1-c1ccc(OC)c(=O)cc1[C@@H](NC(C)=O)CC3)OCO2,–,> 0.4 mg/kg,T/C (Mus musculus [6]): 166
CNc1ccc2c(cc1=O)[C@@H](NC(C)=O)CCc1cc(OC)c(OC)c(OC)c1-2,–,0.04 mg/kg,T/C (Mus musculus [7]): 166
COc1cc2c(c(OC)c1O)-c1cccc(=O)cc1[C@@H](NC(C)=O)CC2,26%,–,–
CCN(CC)c1ccc2c(cc1=O)[C@@H](NC(C)=O)CCc1cc(OC)c(OC)c(OC)c1-2,–,0.39 mg/kg,T/C (Mus musculus [8]): 216
